# Experimental data taken from paper PMC10872764 (Journal of controlled release : official journal of the …, 2023).
# Legend:
# [1] = system: mouse lungs; assay: In vivo cytotoxicity; details: mice, 2.5 mg/mL, 30 μl/mouse, nasal inhalation
# Outline: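 Wild-type C57/Bl6 mice received 30 μl of a 2.5 mg/ml solution of self-assembled prodrug, or saline, by nasal inhalation. Lungs were collected 48 h later per methods (18 h per results). Tissue went to histopathology, apoptotic cell counts, immunofluorescence, and ELISA/qRT-PCR for proinflammatory cytokines. At least three mice per group; experiments repeated twice.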
# [2] = Water solubility; type: physicochemical
# [3] = system: P. aeruginosa induced bacterial pneumonia; assay: P. aeruginosa induced bacterial pneumonia model, wild-type mice; type: in vivo, mouse; details: wild-type mice infected with P. aeruginosa; treatment 18 h after inoculation
# Outline: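 In wild-type C57BL/6 mice, P. aeruginosa was instilled intratracheally via tracheal intubation. Test compound (10 mg/kg) was given by nasal instillation 18 h after inoculation, and lungs were collected 30 h later (48 h post-infection). Lung sections were H&E-stained; n = 5 per group; one-way ANOVA with multiple comparisons.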
# [4] = target: T1, ACE2 (Homo sapiens, UniProt Q9BYF1); assay: Activity of recombinant ACE2 with Zn chelation by DTPA; type: biochemical; details: 25 μg/mL H4 (200 ng/mL elsewhere in the source), 25 mM DTPA, 37 °C
# Outline: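 Human recombinant ACE2 was incubated at 37 °C with or without test compound (25 μg/mL in methods; 200 ng/mL in legend). Free Zn was depleted with 25 mM DTPA. Activity was read by fluorogenic Mca-YVADAPK(Dnp)-OH cleavage (ex 330/em 405 nm) in MES/NaCl/ZnCl2/Brij-35 buffer, pH 6.5. Each dot is one treatment well; one-way ANOVA.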
# Target sequence in this assay (Q9BYF1 18-805): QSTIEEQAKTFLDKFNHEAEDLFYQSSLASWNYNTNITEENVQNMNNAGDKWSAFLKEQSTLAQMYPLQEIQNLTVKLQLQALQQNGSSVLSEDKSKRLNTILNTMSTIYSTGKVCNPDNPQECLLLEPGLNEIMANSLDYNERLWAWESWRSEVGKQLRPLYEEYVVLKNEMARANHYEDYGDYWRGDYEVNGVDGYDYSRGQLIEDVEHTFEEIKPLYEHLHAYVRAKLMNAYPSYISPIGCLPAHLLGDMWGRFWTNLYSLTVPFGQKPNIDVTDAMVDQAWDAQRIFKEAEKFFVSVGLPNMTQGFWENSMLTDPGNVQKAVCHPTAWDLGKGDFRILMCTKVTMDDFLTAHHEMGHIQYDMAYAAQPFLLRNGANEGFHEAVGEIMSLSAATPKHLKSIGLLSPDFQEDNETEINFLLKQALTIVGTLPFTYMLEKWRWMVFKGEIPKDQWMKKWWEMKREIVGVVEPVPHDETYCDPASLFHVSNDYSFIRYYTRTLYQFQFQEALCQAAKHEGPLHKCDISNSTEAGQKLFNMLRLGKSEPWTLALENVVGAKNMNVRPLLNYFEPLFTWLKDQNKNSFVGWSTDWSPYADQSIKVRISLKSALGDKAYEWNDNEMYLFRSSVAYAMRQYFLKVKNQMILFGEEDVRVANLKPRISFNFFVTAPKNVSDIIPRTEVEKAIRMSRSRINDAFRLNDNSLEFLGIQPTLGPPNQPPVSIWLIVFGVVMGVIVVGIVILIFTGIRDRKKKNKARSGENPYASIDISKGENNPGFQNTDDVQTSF
# [5] = system: P. aeruginosa induced bacterial pneumonia; assay: P. aeruginosa induced bacterial pneumonia model, global ACE2 knockout; type: in vivo, mouse; details: Ace2-/- mice infected with P. aeruginosa, H4 treatment, n = 3
# Outline: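 Ace2−/− mice were given P. aeruginosa by intratracheal instillation via tracheal intubation, with test compound 18 h after inoculation and samples taken 30 h later; n = 3 per group. Endpoints: body weight at sacrifice, lung H&E, lung IFNγ, MPO immunofluorescence, and BAL flow cytometry (Fc block 20 min at 4 °C, viability dye, CD45+CD11b+Ly6G+ live cells).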
# [6] = system: ACE2 gene expression; assay: ACE2 mRNA in Calu-3 cells by quantitative real-time PCR; type: cell-based, human; details: 25 μg/mL H4, varying durations
# [7] = target: T1, ACE2; assay: ACE2 activity in culture medium of Calu-3 cells; type: cell-based
# Target sequence in this assay (Q9BYF1 18-708 limits assumed): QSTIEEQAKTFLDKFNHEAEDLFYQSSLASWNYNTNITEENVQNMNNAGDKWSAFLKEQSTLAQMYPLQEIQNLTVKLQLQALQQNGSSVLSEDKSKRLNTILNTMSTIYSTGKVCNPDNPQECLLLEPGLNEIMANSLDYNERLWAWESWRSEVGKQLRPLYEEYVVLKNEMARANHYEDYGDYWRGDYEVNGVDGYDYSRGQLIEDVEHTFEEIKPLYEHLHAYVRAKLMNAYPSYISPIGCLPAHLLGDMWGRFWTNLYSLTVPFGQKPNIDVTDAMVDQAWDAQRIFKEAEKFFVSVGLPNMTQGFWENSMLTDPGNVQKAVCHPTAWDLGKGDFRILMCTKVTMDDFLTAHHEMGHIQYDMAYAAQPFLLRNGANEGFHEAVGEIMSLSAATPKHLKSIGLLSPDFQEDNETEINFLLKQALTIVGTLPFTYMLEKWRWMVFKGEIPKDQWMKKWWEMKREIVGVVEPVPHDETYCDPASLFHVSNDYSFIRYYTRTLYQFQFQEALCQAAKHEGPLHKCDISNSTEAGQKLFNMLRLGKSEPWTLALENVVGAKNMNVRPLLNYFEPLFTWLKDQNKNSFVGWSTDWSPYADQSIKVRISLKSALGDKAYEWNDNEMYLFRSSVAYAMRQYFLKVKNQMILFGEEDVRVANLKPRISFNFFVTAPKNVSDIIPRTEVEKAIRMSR
# [8] = cited from earlier work
molecule,measurement,setting,value
H4-Succinic Acid-Val-Val-Glu-Glu-NH2 [H4 prodrug],toxicity in the lungs,[1],non-detectable toxicity
same,pro-inflammatory cytokine levels in lung tissues,[1]; ELISA and qRT-PCR,no surge in pro-inflammatory cytokine levels
same,solubility in water compared with H4,[2]; photographs of aqueous solutions at 1 mg/mL (Fig. 4B),improved solubility in water
same,lung histopathology (H&E),[3],enhanced histology
"O=C(O)CN(CCN(CC(=O)O)CC(=O)O)CCN(CC(=O)O)CC(=O)O [DTPA, diethylenetriaminepentaacetic acid]",ACE2 activity of recombinant ACE2,[4],substantially diminishes ACE2 activity
C[C@]12CC[C@@H]3c4ccc(O)cc4CC[C@H]3[C@@H]1C[C@@H](O)[C@@H]2O [H4],body weight recovery,[5],no discernible effects
same,lung histopathology (H&E),[5],no discernible effects
same,"neutrophil infiltration into the lungs (BAL flow cytometry, MPO staining)",[5],did not diminish neutrophil infiltration
same,production of MIP-2,[5],nor did it decrease the production of MIP-2
same,proinflammatory cytokine IFNγ in lung tissue,[5],no discernible effects
same,ACE2 mRNA levels,[6],did not induce ACE2 gene expression
same,plateau of ACE2 activity enhancement,[7],around 50 μg/mL
same,concentration range in which ACE2 activity is notably augmented,"[7]; 0–500 μg/ml, 18 h, 37 °C, culture medium",5 to 50 µg/mL
same,mid-effective concentration for enhancing ACE2 activity,[7]; dose-dependent,10 to 30 µg/mL
same,dissolution in water,"[2]; water, 25 °C, no method or source printed",0.5 mg/mL
same,ACE2 activity of recombinant ACE2,[4],restore the ACE2 activity that had been inhibited by DTPA
same,lung histopathology (H&E),[3],alleviated histopathology
"Cc1ccc(S(=O)(=O)Oc2ccc3oc4c(CO)ccc(NCCN(C)C)c4c(=O)c3c2)cc1 [XNT, xanthenone]",toxicity,[8],high toxicity
"CC(=O)NCC(=O)O.CC(=O)NCC(=O)O.N=C(N)c1ccc(N=NNc2ccc(C(=N)N)cc2)cc1 [DIZE, diminazene aceturate]",toxicity,[8],high toxicity
